Measurements of several laboratories.
Target: Tyrosine-protein kinase ITK/TSK (ITK, Homo sapiens, UniProt Q08881)
Sequence (Q08881 1-620, as in one of the studies): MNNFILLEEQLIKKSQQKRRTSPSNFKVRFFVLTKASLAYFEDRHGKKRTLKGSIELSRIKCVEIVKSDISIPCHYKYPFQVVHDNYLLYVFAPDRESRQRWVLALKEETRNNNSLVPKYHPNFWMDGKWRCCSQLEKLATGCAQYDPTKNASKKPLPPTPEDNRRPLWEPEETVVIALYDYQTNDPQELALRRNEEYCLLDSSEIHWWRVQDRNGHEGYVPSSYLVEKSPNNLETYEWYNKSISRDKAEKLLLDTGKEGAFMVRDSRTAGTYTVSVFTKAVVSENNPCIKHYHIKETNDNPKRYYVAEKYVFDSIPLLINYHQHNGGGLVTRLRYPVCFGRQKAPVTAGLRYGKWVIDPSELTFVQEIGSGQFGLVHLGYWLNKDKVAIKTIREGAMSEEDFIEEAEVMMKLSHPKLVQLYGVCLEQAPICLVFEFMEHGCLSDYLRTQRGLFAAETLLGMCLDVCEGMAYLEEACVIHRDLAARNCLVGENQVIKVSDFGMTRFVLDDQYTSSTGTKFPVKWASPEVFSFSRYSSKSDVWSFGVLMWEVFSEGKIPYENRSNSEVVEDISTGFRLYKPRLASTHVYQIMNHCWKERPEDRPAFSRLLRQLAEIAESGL

Cn1cc(-c2cc(F)cc(N3CCn4c(cc5c4CCCC5)C3=O)c2CO)cc(Nc2ccc(N3CCN(C4COC4)CC3)cn2)c1=O
inhibition (enzyme activity, inhibitor; 0.1 µM): 4%

O=c1[nH]c2ccccc2n1C1CCN(Cc2ccc(-c3[nH]c4cc5ncnc5cc4nc3-c3ccccc3)cc2)CC1
remaining signal (cell-free assay; 0.5 µM): 99.8%

COc1ncccc1-c1cnn2ccc(N3CCN(C(=O)OC(C)C)CC3)nc12
remaining binding (binding, competition with immobilised ligand; 1 µM): 100%

Cn1cncc1[C@@](O)(COc1ccc(C#N)cc1-c1ccc(OC(F)(F)F)cc1)c1ccc(C#N)cc1
remaining binding (cell-free assay, competition with immobilised ligand; 1 µM): 100%

CC(C)(C)c1cc(C=C(C#N)C#N)cc(Br)c1O
remaining activity (enzyme activity, inhibitor; 0.5 µM): 98.4%

Nc1ncc(-c2nc(N3CCOCC3)nc(N3CCOCC3)n2)c(C(F)F)n1
remaining binding (binding, competition with immobilised ligand; 10 µM): 44%

Cc1nn(C)cc1-c1nc2c(N3CCN(Cc4ccc(Cl)cc4)CC3)c(Cl)cnc2[nH]1
remaining binding (binding, competition with immobilised ligand; 1 µM): 100%

Cn1cc(-c2cccc(N3CCc4c(sc5c4CC(C)(C)C5)C3=O)c2CO)cc(Nc2ccncn2)c1=O
inhibition (enzyme activity, inhibitor; 1 µM): 6%

N#CC1(c2ccccn2)CCN(Cc2cc(C(=O)O)c(=O)n3ccccc23)CC1
remaining binding (cell-free assay, competition with immobilised ligand; 1 µM): 100%
